Each block holds one molecule with its values, some of them ahead of it.
How the values were obtained:
[1] = target: T1, Poly [ADP-ribose] polymerase 1 (Homo sapiens, UniProt P09874); assay: Inhibition of PARP1 by scintillation counting
[2] = target: T1, Poly [ADP-ribose] polymerase 1; assay: Inhibition of PARP1 in human C41 cells after 30 mins by cell-based assay
[3] = Half life in CD1 mouse at 3.0 mg/kg, iv; type: ADME, organism-based; set-up: dose 3 mg/kg, route intravenous; settings: in vivo
Method in brief: (§1)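 Male CD-1 mice (26-30 g) were dosed iv via the tail vein or po by gavage. Blood was taken by cardiac puncture after CO₂ asphyxiation at set times. Plasma proteins were precipitated with acidified methanol. Samples were quantified by LC-ESI-MS against external standards from spiked control plasma.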

[4] = AUC in CD1 mouse at 3.0 mg/kg, iv; type: ADME, organism-based; set-up: dose 3 mg/kg, route intravenous; settings: plasma; method in brief: as §1
B16-F10 [5] = assay: Antitumor activity against mouse B16F10 cells implanted in C57BL/6 mouse at 3 mg/kg, po BID for 5 days measured on day 19 in presence of DNA alkylating agent temozolomide; type: functional; settings: read-out: TGI
[6] = Volume of distribution in CD1 mouse at 3.0 mg/kg, iv; type: ADME, organism-based; set-up: dose 3 mg/kg, route intravenous; settings: in vivo; method in brief: as §1
B16-F10 [7] = assay: Antitumor activity against mouse B16F10 cells implanted in C57BL/6 mouse at 30 mg/kg, po BID for 5 days measured on day 16 in presence of DNA alkylating agent temozolomide; type: functional; settings: B16-F10, read-out: TGI
Method in brief: (§2)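 B16F10 syngeneic model: cells in Matrigel (1:1) were injected sc into the flank at 6 × 10⁴ cells per mouse. Recipients were female C57BL/6 mice, 6-8 weeks old, 18-20 g. Temozolomide was given po q.d. at 50 mg/kg/day for 5 consecutive days. Over the same period the PARP inhibitor was given po b.i.d. Read-out was relative tumor growth inhibition on the stated day.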

B16-F10 [8] = assay: Antitumor activity against mouse B16F10 cells implanted in C57BL/6 mouse at 10 mg/kg, po BID for 5 days measured on day 16 in presence of DNA alkylating agent temozolomide; type: functional; settings: B16-F10, read-out: TGI; method in brief: as §2
B16-F10 [9] = assay: Antitumor activity against mouse B16F10 cells implanted in C57BL/6 mouse at 3 mg/kg, po BID for 5 days measured on day 16 in presence of DNA alkylating agent temozolomide; type: functional; settings: read-out: TGI
[10] = Clearance in CD1 mouse at 3.0 mg/kg, iv; type: ADME, organism-based; set-up: dose 3 mg/kg, route intravenous; settings: in vivo; method in brief: as §1
[11] = Oral bioavailability in CD1 mouse at 10 mg/kg; type: ADME, organism-based; settings: in vivo; method in brief: as §1
B16-F10 [12] = assay: Antitumor activity against mouse B16F10 cells implanted in C57BL/6 mouse at 30 mg/kg, po BID for 5 days measured on day 19 in presence of DNA alkylating agent temozolomide; type: functional; settings: read-out: TGI; method in brief: as §2
B16-F10 [13] = assay: Antitumor activity against mouse B16F10 cells implanted in C57BL/6 mouse at 10 mg/kg, po BID for 5 days measured on day 19 in presence of DNA alkylating agent temozolomide; type: functional; settings: read-out: TGI; method in brief: as §2
[14] = AUC in CD1 mouse at 10 mg/kg, po; type: ADME, organism-based; set-up: dose 10 mg/kg, route oral; settings: plasma; method in brief: as §1
[15] = Cmax in CD1 mouse at 10 mg/kg, po; type: ADME, organism-based; set-up: dose 10 mg/kg, route oral; settings: in vivo; method in brief: as §1
B16-F10 [16] = assay: Antitumor activity against mouse B16F10 cells implanted in C57BL/6 mouse at 50 mg/kg, po QD for 5 days measured on day 16; type: functional; settings: read-out: TGI
B16-F10 [17] = assay: Antitumor activity against mouse B16F10 cells implanted in C57BL/6 mouse at 50 mg/kg, po QD for 5 days measured on day 12; type: functional; settings: read-out: TGI
B16-F10 [18] = assay: Antitumor activity against mouse B16F10 cells implanted in C57BL/6 mouse at 60 mg/kg, po BID for 5 days measured on day 12 in presence of DNA alkylating agent temozolomide; type: functional; settings: read-out: TGI; method in brief: as §2
B16-F10 [19] = assay: Antitumor activity against mouse B16F10 cells implanted in C57BL/6 mouse at 60 mg/kg, po BID for 5 days measured on day 19 in presence of DNA alkylating agent temozolomide; type: functional; settings: read-out: TGI; method in brief: as §2
B16-F10 [20] = assay: Antitumor activity against mouse B16F10 cells implanted in C57BL/6 mouse at 10 mg/kg, po BID for 5 days measured on day 12 in presence of DNA alkylating agent temozolomide; type: functional; settings: read-out: TGI; method in brief: as §2
B16-F10 [21] = assay: Antitumor activity against mouse B16F10 cells implanted in C57BL/6 mouse at 30 mg/kg, po BID for 5 days measured on day 12 in presence of DNA alkylating agent temozolomide; type: functional; settings: read-out: TGI; method in brief: as §2

T1 sequence (P09874 whole entry): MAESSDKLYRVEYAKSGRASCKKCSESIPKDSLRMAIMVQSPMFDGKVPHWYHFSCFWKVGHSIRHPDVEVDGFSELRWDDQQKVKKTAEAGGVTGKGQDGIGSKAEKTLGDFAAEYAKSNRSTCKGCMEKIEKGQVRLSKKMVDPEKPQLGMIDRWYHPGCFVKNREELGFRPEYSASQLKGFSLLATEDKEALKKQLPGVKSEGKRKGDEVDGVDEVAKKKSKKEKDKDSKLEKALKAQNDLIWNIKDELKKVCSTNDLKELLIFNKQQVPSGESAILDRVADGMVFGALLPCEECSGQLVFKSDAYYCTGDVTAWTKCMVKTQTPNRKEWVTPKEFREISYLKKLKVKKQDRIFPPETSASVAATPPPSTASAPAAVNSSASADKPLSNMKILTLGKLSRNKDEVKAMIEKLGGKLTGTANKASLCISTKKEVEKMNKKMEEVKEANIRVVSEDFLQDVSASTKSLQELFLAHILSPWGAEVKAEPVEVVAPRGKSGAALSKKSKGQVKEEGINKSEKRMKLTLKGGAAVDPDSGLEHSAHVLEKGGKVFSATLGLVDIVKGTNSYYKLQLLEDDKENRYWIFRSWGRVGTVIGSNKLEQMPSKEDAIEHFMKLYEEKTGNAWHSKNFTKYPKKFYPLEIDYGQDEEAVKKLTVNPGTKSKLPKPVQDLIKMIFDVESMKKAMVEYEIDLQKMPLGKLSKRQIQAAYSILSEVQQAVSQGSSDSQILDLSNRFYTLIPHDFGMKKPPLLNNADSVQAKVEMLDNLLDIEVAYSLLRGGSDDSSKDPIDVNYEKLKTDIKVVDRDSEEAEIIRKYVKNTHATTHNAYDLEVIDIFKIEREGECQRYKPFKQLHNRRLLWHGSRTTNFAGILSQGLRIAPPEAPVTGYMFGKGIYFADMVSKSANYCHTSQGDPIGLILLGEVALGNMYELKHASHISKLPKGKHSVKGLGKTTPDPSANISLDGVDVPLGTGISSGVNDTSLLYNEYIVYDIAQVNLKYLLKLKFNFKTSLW

Structure (SMILES): NC(=O)c1cccc2[nH]c(-c3ccc(-c4n[nH]c(=O)o4)cc3)nc12
Ki [1]: 1.6 nM
EC50 [2]: 64 nM

half-life [3]: 37.2 min
AUC [4]: 1300 nM·h
Vd [6]: 6.6 L/kg
clearance [10]: 7.4 L/h/kg
bioavailability [11]: 141%
AUC [14]: 6100 nM·h
Cmax [15]: 1.8 µM
Structure (SMILES): NC(=O)c1cccc2[nH]c(-c3ccc(-c4ccccn4)cc3)nc12
inhibition in vivo at 3 mg/kg (B16-F10 [5]): 23%
inhibition in vivo at 30 mg/kg (B16-F10 [7]): 72%
inhibition in vivo at 10 mg/kg (B16-F10 [8]): 83%
inhibition in vivo at 3 mg/kg (B16-F10 [9]): 66%
inhibition in vivo at 30 mg/kg (B16-F10 [12]): 70%
inhibition in vivo at 10 mg/kg (B16-F10 [13]): 32%

Structure (SMILES): NC(=O)c1cccc2[nH]c(-c3ccc(-c4nsc(=O)[nH]4)cc3)nc12
Ki [1]: 5.2 nM
EC50 [2]: 461 nM

Ki [1]: 6.8 nM
EC50 [2]: 20 nM
Structure (SMILES): NC(=O)c1cccc2[nH]c(-c3ccc(-c4cn5ccc(C(F)(F)F)cc5n4)cc3)nc12

Ki [1]: 10 nM
EC50 [2]: > 1000 nM
Structure (SMILES): NC(=O)c1cccc2[nH]c(-c3ccc(-c4ccno4)cc3)nc12

Structure (SMILES): NC(=O)c1cccc2[nH]c(-c3ccc(-c4ncc[nH]4)cc3)nc12
half-life [3]: 33.6 min
AUC [4]: 310 nM·h
Ki [1]: 2.2 nM
Vd [6]: 26 L/kg
clearance [10]: 32 L/h/kg
EC50 [2]: 2.2 nM
bioavailability [11]: 0%

Ki [1]: 2 nM
EC50 [2]: 71 nM
Structure (SMILES): NC(=O)c1cccc2[nH]c(-c3ccc(-c4ccccc4)cc3)nc12

Structure (SMILES): NC(=O)c1cccc2[nH]c(-c3ccc(-c4cscn4)cc3)nc12
Ki [1]: 1.7 nM
EC50 [2]: 3.7 nM

Structure (SMILES): NC(=O)c1cccc2[nH]c(-c3ccc(-c4nnn[nH]4)cc3)nc12
Ki [1]: 20 nM

Structure (SMILES): NC(=O)c1cccc2[nH]c(-c3ccc(-c4cn5ccccc5n4)cc3)nc12
Ki [1]: 2.9 nM
EC50 [2]: 20 nM

Structure (SMILES): Cc1nc(-c2ccc(-c3nc4c(C(N)=O)cccc4[nH]3)cc2)co1
Ki [1]: 2.4 nM
EC50 [2]: 18 nM

Structure (SMILES): Cn1ccc(-c2ccc(-c3nc4c(C(N)=O)cccc4[nH]3)cc2)n1
Ki [1]: 4.5 nM
EC50 [2]: 20 nM

Ki [1]: 2.2 nM
EC50 [2]: 26 nM
Structure (SMILES): NC(=O)c1cccc2[nH]c(-c3ccc(-c4csc(N)n4)cc3)nc12

Structure (SMILES): NC(=O)c1cccc2[nH]c(-c3ccc(-c4cnco4)cc3)nc12
half-life [3]: 58.2 min
AUC [4]: 540 nM·h
Ki [1]: 0.76 nM
Vd [6]: 26 L/kg
clearance [10]: 18 L/h/kg
EC50 [2]: 0.99 nM
bioavailability [11]: 6%
AUC [14]: 110 nM·h
Cmax [15]: 0.07 µM

Ki [1]: 3.8 nM
EC50 [2]: 328 nM
Structure (SMILES): NC(=O)c1cccc2[nH]c(-c3ccc(-c4nc(=S)o[nH]4)cc3)nc12

half-life [3]: 34.8 min
AUC [4]: 1100 nM·h
Vd [6]: 7.3 L/kg
clearance [10]: 8.8 L/h/kg
bioavailability [11]: 73%
AUC [14]: 2700 nM·h
Cmax [15]: 2.2 µM
Structure (SMILES): NC(=O)c1cccc2[nH]c(-c3ccc(-c4cccnc4)cc3)nc12

Structure (SMILES): Cn1nnc2c(C(N)=O)ncn2c1=O [TEMOZOLOMIDE]
inhibition in vivo at 50 mg/kg (B16-F10 [16]): 56%
inhibition in vivo at 50 mg/kg (B16-F10 [17]): 43%

half-life [3]: 24 min
AUC [4]: 940 nM·h
Vd [6]: 5.9 L/kg
clearance [10]: 10 L/h/kg
bioavailability [11]: 44%
AUC [14]: 1400 nM·h
Cmax [15]: 0.76 µM
Structure (SMILES): NC(=O)c1cccc2[nH]c(-c3ccc(-c4ccncc4)cc3)nc12

half-life [3]: 21.6 min
AUC [4]: 3000 nM·h
Ki [1]: 1 nM
Vd [6]: 1.7 L/kg
clearance [10]: 3.3 L/h/kg
EC50 [2]: 3.7 nM
bioavailability [11]: 41%
AUC [14]: 4000 nM·h
Cmax [15]: 2.7 µM
Structure (SMILES): NC(=O)c1cccc2[nH]c(-c3ccc(-c4nnco4)cc3)nc12
inhibition in vivo at 60 mg/kg (B16-F10 [18]): 67%
inhibition in vivo at 60 mg/kg (B16-F10 [19]): 81%
inhibition in vivo at 10 mg/kg (B16-F10 [20]): 57%
inhibition in vivo at 30 mg/kg (B16-F10 [21]): 59%
inhibition in vivo at 30 mg/kg (B16-F10 [12]): 72%
inhibition in vivo at 10 mg/kg (B16-F10 [13]): 53%

Structure (SMILES): NC(=O)c1cccc2[nH]c(-c3ccc(-c4nc(=O)o[nH]4)cc3)nc12
Ki [1]: 16 nM

Structure (SMILES): NC(=O)c1cccc2[nH]c(-c3ccc(-c4cnc[nH]4)cc3)nc12
Ki [1]: 1.2 nM
EC50 [2]: 3.7 nM

Structure (SMILES): Cc1noc(-c2ccc(-c3nc4c(C(N)=O)cccc4[nH]3)cc2)n1
Ki [1]: 4 nM
EC50 [2]: 9.1 nM
